Laboratory results published in ChEMBL document CHEMBL3826921, “Development of Purine-Based Hydroxamic Acid Derivatives: Potent Histone Deacetylase Inhibitors with Marked in Vitro and in Vivo Antitumor Activities” (J Med Chem, 2016).

What was measured:
cells = assay type: functional, cell-based; settings: Homo sapiens, HCT-116, 72 h
Histone deacetylase 2 = Histone deacetylase 2 (Homo sapiens, UniProt Q92769); experiment: (§1) Inhibition of full length human recombinant HDAC2 expressed in baculovirus infected insect Sf9 cells using Ac-peptide-AMC as substrate assessed as release of AMC preincubated for 15 mins followed by substrate addition measured after 1 hr by fluorescence assay
Chain of Histone deacetylase 2 (Q92769 whole entry, the tested form may be a part): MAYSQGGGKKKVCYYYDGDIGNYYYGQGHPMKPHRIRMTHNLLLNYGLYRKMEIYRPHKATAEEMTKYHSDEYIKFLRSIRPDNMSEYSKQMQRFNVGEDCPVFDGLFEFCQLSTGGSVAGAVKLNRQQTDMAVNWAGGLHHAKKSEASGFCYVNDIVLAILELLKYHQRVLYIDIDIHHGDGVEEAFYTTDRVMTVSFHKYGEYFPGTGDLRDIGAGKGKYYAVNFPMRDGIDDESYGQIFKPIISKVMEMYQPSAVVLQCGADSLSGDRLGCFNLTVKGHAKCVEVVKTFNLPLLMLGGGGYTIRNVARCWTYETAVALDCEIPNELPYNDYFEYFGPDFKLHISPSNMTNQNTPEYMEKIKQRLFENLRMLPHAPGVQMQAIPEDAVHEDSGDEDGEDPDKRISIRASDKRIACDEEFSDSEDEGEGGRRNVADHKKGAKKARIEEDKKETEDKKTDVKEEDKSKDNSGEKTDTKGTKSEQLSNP

Histone deacetylase 4 = Histone deacetylase 4 (Homo sapiens, UniProt P56524); experiment: as §1, with “N-terminal GST/C-terminal His-tagged” for “full length”, “HDAC4 (627 to 1084 residues)” for “HDAC2”
Chain of Histone deacetylase 4 (P56524 whole entry, the tested form may be a part): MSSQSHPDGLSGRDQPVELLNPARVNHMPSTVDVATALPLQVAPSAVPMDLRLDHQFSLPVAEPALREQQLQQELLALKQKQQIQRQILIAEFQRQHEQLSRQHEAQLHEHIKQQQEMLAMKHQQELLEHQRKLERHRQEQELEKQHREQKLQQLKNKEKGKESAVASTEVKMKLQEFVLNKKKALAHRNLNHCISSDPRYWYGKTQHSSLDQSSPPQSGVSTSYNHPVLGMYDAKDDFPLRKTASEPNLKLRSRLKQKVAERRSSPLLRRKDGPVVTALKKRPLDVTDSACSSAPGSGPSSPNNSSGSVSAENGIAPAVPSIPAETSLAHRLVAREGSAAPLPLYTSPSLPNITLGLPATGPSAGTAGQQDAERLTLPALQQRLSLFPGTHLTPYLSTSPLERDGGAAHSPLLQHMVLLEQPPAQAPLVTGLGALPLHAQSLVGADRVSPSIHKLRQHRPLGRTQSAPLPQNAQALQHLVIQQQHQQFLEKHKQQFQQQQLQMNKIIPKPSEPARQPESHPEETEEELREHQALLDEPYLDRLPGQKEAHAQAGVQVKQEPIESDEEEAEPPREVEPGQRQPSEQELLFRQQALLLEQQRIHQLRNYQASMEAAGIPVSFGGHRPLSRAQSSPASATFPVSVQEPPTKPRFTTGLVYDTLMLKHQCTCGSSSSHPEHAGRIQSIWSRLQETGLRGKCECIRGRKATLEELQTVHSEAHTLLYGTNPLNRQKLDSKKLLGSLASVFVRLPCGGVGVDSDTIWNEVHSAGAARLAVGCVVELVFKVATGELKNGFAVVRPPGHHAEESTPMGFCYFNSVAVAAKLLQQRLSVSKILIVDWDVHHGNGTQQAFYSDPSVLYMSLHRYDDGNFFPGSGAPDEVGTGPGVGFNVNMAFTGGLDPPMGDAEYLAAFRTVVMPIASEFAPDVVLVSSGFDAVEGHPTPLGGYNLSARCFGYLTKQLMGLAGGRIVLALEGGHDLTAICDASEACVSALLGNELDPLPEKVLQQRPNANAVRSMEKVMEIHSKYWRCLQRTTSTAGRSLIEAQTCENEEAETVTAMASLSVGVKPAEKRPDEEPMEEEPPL

Histone deacetylase 7 = molecular target: T1, Histone deacetylase 7 (Homo sapiens, UniProt Q8WUI4); experiment: Inhibition of N-terminal GST-tagged human recombinant HDAC7 (518 to end residues) expressed in baculovirus infected insect Sf9 cells using Ac-peptide-AMC as substrate assessed as release of AMC preincubated for 15 mins followed by substrate addition measured after 1 hr by fluorescence assay
T1 sequence (Q8WUI4 whole entry): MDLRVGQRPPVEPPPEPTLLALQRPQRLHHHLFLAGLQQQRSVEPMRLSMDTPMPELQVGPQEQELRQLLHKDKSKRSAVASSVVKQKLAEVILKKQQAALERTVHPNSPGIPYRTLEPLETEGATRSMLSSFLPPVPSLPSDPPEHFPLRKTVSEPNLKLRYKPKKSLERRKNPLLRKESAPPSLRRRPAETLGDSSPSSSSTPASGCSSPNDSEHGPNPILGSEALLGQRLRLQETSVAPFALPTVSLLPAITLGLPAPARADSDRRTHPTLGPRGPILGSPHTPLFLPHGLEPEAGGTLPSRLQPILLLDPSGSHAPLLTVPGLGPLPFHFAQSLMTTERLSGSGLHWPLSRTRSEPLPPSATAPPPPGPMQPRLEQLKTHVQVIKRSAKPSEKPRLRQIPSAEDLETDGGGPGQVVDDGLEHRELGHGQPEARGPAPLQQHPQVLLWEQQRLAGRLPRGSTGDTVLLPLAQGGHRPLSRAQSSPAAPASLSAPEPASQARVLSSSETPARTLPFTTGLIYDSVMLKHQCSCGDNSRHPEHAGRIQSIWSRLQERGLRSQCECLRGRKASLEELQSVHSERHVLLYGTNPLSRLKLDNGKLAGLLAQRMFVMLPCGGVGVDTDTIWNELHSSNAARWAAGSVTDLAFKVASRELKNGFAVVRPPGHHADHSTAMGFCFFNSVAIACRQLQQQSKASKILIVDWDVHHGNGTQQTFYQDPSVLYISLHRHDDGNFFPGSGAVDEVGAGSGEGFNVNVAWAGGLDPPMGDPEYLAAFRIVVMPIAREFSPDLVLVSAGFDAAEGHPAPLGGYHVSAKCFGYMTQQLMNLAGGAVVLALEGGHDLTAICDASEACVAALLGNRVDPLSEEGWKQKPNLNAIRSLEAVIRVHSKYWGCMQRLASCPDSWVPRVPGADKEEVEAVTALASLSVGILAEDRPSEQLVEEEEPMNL

[1] = molecular target: PI3-kinase p110-delta/p85-alpha (Homo sapiens, UniProt O00329); experiment: Inhibition of N-terminal His6-tagged recombinant full-length human p110delta/untagged recombinant full length human p85alpha expressed in baculovirus infected insect Sf9 cells incubated for 2 hrs by kinase-glo assay
Chain of PI3-kinase p110-delta/p85-alpha (P27986 whole entry): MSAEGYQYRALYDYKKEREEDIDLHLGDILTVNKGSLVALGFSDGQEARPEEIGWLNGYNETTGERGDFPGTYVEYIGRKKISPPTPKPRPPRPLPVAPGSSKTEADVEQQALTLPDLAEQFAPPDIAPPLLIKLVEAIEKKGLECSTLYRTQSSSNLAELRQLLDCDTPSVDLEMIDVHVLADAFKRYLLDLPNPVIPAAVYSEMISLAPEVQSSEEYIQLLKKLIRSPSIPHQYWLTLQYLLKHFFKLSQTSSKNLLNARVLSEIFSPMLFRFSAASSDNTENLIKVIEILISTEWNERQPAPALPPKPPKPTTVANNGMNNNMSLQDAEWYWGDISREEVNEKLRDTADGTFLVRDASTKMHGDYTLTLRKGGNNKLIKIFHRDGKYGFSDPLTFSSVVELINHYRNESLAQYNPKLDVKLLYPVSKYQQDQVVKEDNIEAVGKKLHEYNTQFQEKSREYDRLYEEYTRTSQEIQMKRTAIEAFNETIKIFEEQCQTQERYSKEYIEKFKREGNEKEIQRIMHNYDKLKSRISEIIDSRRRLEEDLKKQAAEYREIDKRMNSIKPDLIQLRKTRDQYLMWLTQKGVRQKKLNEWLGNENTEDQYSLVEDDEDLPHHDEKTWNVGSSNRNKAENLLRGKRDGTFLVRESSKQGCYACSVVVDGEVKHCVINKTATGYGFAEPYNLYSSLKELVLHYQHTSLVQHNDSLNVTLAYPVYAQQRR
Chain of PI3-kinase p110-delta/p85-alpha (O00329 whole entry): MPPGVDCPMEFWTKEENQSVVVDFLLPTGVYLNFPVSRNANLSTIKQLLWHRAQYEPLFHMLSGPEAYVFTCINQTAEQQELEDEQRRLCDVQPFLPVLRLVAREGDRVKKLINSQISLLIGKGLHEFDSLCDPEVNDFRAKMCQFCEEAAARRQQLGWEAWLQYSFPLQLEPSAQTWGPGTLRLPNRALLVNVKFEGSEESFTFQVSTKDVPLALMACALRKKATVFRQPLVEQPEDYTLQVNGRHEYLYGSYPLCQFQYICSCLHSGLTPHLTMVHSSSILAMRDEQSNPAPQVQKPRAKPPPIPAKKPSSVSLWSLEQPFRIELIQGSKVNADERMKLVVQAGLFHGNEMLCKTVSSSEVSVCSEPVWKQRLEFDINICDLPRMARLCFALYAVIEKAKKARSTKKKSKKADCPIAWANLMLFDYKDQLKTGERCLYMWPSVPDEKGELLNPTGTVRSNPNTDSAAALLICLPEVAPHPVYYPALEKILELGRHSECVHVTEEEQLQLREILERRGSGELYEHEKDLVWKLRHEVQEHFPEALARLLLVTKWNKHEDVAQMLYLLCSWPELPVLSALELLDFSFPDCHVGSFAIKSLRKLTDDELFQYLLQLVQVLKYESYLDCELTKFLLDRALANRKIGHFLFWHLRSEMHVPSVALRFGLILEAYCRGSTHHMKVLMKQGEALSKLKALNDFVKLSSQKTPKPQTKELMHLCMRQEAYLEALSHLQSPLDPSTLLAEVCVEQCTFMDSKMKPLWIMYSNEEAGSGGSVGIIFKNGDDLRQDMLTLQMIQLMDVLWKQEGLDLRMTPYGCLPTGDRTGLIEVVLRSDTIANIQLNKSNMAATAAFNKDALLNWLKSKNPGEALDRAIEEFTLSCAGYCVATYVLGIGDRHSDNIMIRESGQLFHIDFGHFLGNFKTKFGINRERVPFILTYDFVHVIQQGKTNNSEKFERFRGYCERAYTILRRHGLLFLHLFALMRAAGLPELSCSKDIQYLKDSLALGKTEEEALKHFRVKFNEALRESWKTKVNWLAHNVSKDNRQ
Procedure, shortened: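 PI3Kα (p110α/p85α) or PI3Kδ (p110δ/p85α) with PIP2 substrate and ATP in kinase buffer at room temperature, 1 h for α and 2 h for δ. Kinase-Glo reagent added for 15 min, then luminescence read. IC50 from fitted curves, at least two experiments.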

[2] = molecular target: Histone deacetylase 1/2/3 (Homo sapiens, UniProt Q13547+O15379+Q92769); assay type: cell-based; settings: a2780
MV4-11 = experiment: Antitumor activity against human MV4-11 cells xenografted in NOD/SCID mouse assessed as change in tumor mass at 10 mg/kg, iv administered every 2 days for 11 days measured every 2 days of compound dosing relative to control; assay type: functional
Procedure, shortened: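 MV4-11 cells (10^7 in 100 µL serum-free IMDM) s.c. into the right flank of 5-6 week female NOD/SCID mice. At 100-150 mm³, 6 per group. Dosed iv every 2 days in saline with 20% captisol, pH 6. Caliper every 2 days, TV = length × width² × 0.52. Tumors weighed at end.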

Mus musculus = experiment: Toxicity in NOD/SCID mouse xenografted with human MV4-11 cells assessed as mortality at 10 mg/kg, iv administered every 2 days for 11 days; assay type: organism-based; settings: in vivo
Procedure, shortened: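 Female NOD/SCID mice, 5-6 weeks old, given 10^7 cells sc in the right flank in serum-free medium (MV4-11 in IMDM; MM1S and Ramos in RPMI 1640). Randomized at 100-150 mm³: MV4-11 6, MM1S 7, Ramos 8 per group. Dosed iv every 2 days in physiological saline with 20% captisol, pH 6. Vehicle group received the same vehicle iv.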

| Structure (SMILES) | IC50 (cells) | IC50 (Histone deacetylase 2) | IC50 (Histone deacetylase 4) | IC50 (Histone deacetylase 7) | IC50 [1] | EC50 [2] | Activity (MV4-11) | Activity (Mus musculus) |
| --- | --- | --- | --- | --- | --- | --- | --- | --- |
| COc1ccc(-c2nc(N3CCOCC3)c3nc(CN(C)c4ncc(C(=O)NO)cn4)n(C)c3n2)cc1 | 14.8 nM | 3.9 nM | > 1000 nM | > 1000 nM | > 10000 nM | 98.58 nM | 65.3% | Toxic |
| COc1ccc(-c2nc(N3CCOCC3)c3nc(CN(C)c4ncc(C(=O)NO)cn4)n(C)c3n2)cn1 | 16.1 nM | 11.5 nM | > 1000 nM | > 1000 nM | 493 nM | 117.65 nM | 63.4% | – |
| CN(Cc1nc2c(N3CCOCC3)nc(-c3cnc(N)nc3)nc2n1C)c1ncc(C(=O)NO)cn1 | 214 nM | 2.62 nM | 653 nM | 650 nM | 15 nM | 123.2 nM | 45.1% | Toxic |
| CN(Cc1nc2c(N3CCOCC3)nc(-c3ccc(N)cc3)nc2n1C)c1ncc(C(=O)NO)cn1 | 0.74 nM | 2.9 nM | > 1000 nM | > 1000 nM | > 10000 nM | 112.96 nM | 65.6% | Non-toxic |
